# The source made the active and inactive calls. The rule behind the calls is not given here.
# Experiments:
# [1] = Cytotoxicity against human NCI60 cells assessed as cellular growth at 10 uM after 48 hrs by SRB assay relative to untreated control; type: functional
# Outline: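 NCI-60 panel lines grown in RPMI 1640 with 5% FBS and 2 mM L-glutamine. Plated at 5000–40,000 cells/well and preincubated 24 h at 37 °C, 5% CO₂, with time-zero plates fixed in TCA. Compounds, dissolved in DMSO and diluted in medium, were applied for 48 h. Cells were TCA-fixed (10% final for adherent, 16% for suspension) and stained with 0.4% SRB in 1% acetic acid. Dye was solubilised in 10 mM Tris base and read at 515 nm; growth was expressed as a percentage of untreated control.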
# Ovis aries = species: Ovis aries; assay: Inhibition of sheep brain tubulin polymerization at 10 uM
# Outline: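 Microtubule protein from sheep brain, purified by two assembly/disassembly cycles (37 °C/0 °C), in 100 mM MES pH 6.6, 1 mM EGTA, 0.5 mM MgCl₂. Compounds in DMSO were tested at a single concentration, with incubation at 37 °C for 10 min and then 0 °C for 5 min before measuring assembly rate, following a modified Guénard protocol.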
# HCT-116 [2] = assay: Cytotoxicity against human HCT116 cells at 10^-6 M after 72 hrs by MTS assay; type: functional; conditions: HCT-116, 72 h, read-out: GI
# Outline: (§1)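 Cells grown in RPMI with 10% fetal calf serum, penicillin, streptomycin and fungizone under 5% CO₂. Plated in 96-well plates and dosed 24 h later with compound in DMSO (1% final DMSO; controls got DMSO alone). After 72 h, MTS was added for 3 h at 37 °C and A490 read. Inhibition = (1 − OD treated/OD control) × 100, in triplicate.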
# MCF7 [3] = assay: Cytotoxicity against human MCF7 cells at 10^-6 M after 72 hrs by MTS assay; type: functional; conditions: MCF7, 72 h, read-out: GI
# HT-29 [4] = assay: Cytotoxicity against human HT-29 cells at 10^-6 M after 72 hrs by MTS assay; type: functional; conditions: HT-29, 72 h, read-out: GI; outline: as §1
# PC-3 [5] = assay: Cytotoxicity against human PC3 cells at 10^-6 M after 72 hrs by MTS assay; type: functional; conditions: PC-3, 72 h, read-out: GI
# Outline: (§2)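 Preliminary screen at 10^-5 and 10^-6 M. Cells were grown in RPMI with 10% fetal calf serum plus penicillin, streptomycin and fungizone under 5% CO₂, plated in 96-well plates, and dosed 24 h later from DMSO stocks (1% DMSO final, same in controls). After 72 h, MTS was added for 3 h at 37 °C and absorbance read at 490 nm. Inhibition was calculated as (1 − OD treated/OD control) × 100, in triplicate.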
# [6] = Cytotoxicity against human HL60R cells at 10^-6 M after 72 hrs by MTS assay; type: functional; conditions: read-out: GI; outline: as §1
# K562 [7] = assay: Cytotoxicity against human K562 cells at 10^-6 M after 72 hrs by MTS assay; type: functional; conditions: K562, 72 h, read-out: GI; outline: as §1
# A549 [8] = assay: Cytotoxicity against human A549 cells at 10^-6 M after 72 hrs by MTS assay; type: functional; conditions: A549, 72 h, read-out: GI; outline: as §1
# MIA PaCa-2 [9] = assay: Cytotoxicity against human MIAPaCa2 cells at 10^-5 M after 72 hrs by MTS assay; type: functional; conditions: MIA PaCa-2, 72 h, read-out: GI
# HCT-15 [10] = assay: Cytotoxicity against human HCT15 cells at 10^-5 M after 72 hrs by MTS assay; type: functional; conditions: HCT-15, 72 h, read-out: GI; outline: as §1
# HL-60 [11] = assay: Cytotoxicity against human HL60 cells at 10^-5 M after 72 hrs by MTS assay; type: functional; conditions: HL-60, 72 h, read-out: GI; outline: as §1
# OVCAR-8 [12] = assay: Cytotoxicity against human OVCAR8 cells at 10^-5 M after 72 hrs by MTS assay; type: functional; conditions: OVCAR-8, 72 h, read-out: GI; outline: as §2
# HCT-15 [13] = assay: Cytotoxicity against human HCT15 cells at 10^-6 M after 72 hrs by MTS assay; type: functional; conditions: HCT-15, 72 h, read-out: GI; outline: as §1
# MCF7 [14] = assay: Cytotoxicity against human MCF7 cells at 10^-5 M after 72 hrs by MTS assay; type: functional; conditions: MCF7, 72 h, read-out: GI
# SK-OV-3 [15] = assay: Cytotoxicity against human SKOV3 cells at 10^-6 M after 72 hrs by MTS assay; type: functional; conditions: SK-OV-3, 72 h, read-out: GI; outline: as §2
# SF-268 [16] = assay: Cytotoxicity against human SF268 cells at 10^-6 M after 72 hrs by MTS assay; type: functional; conditions: SF-268, 72 h, read-out: GI; outline: as §2
# SK-OV-3 [17] = assay: Cytotoxicity against human SKOV3 cells at 10^-5 M after 72 hrs by MTS assay; type: functional; conditions: SK-OV-3, 72 h, read-out: GI; outline: as §2
# MIA PaCa-2 [18] = assay: Cytotoxicity against human MIAPaCa2 cells at 10^-6 M after 72 hrs by MTS assay; type: functional; conditions: MIA PaCa-2, 72 h, read-out: GI
# HL-60 [19] = assay: Cytotoxicity against human HL60 cells at 10^-6 M after 72 hrs by MTS assay; type: functional; conditions: HL-60, 72 h, read-out: GI; outline: as §1
# HCT-116 [20] = assay: Cytotoxicity against human HCT116 cells at 10^-5 M after 72 hrs by MTS assay; type: functional; conditions: HCT-116, 72 h, read-out: GI; outline: as §1
# [21] = Cytotoxicity against human HL60R cells at 10^-5 M after 72 hrs by MTS assay; type: functional, HL-60; conditions: read-out: GI; outline: as §1
# [22] = Cytotoxicity against human MDA231 cells at 10^-6 M after 72 hrs by MTS assay; type: functional; conditions: MDA-MB-231, 72 h, read-out: GI; outline: as §2
# A549 [23] = assay: Cytotoxicity against human A549 cells at 10^-5 M after 72 hrs by MTS assay; type: functional; conditions: A549, 72 h, read-out: GI; outline: as §1
# OVCAR-8 [24] = assay: Cytotoxicity against human OVCAR8 cells at 10^-6 M after 72 hrs by MTS assay; type: functional; conditions: OVCAR-8, 72 h, read-out: GI; outline: as §2
# HT-29 [25] = assay: Cytotoxicity against human HT-29 cells at 10^-5 M after 72 hrs by MTS assay; type: functional; conditions: HT-29, 72 h, read-out: GI; outline: as §1
# SF-268 [26] = assay: Cytotoxicity against human SF268 cells at 10^-5 M after 72 hrs by MTS assay; type: functional; conditions: SF-268, 72 h, read-out: GI; outline: as §2
# [27] = Cytotoxicity against human MDA231 cells at 10^-5 M after 72 hrs by MTS assay; type: functional; conditions: MDA-MB-231, 72 h, read-out: GI; outline: as §2
# K562 [28] = assay: Cytotoxicity against human K562 cells at 10^-5 M after 72 hrs by MTS assay; type: functional; conditions: K562, 72 h, read-out: GI; outline: as §1
# PC-3 [29] = assay: Cytotoxicity against human PC3 cells at 10^-5 M after 72 hrs by MTS assay; type: functional; conditions: PC-3, 72 h, read-out: GI; outline: as §2
compound,measurement,setting,value
COc1cc(C(=C2O[C@@H]([C@H]3COC(C)(C)O3)[C@H]3OC(C)(C)O[C@@H]23)c2cc(OC)c(OC)c(OC)c2)cc(OC)c1OC,Activity,[1],105%
COc1cc(/C(=C2\O[C@@H]([C@H]3COC(C)(C)O3)[C@H]3OC(C)(C)O[C@@H]23)c2cccc(N)c2)cc(OC)c1OC,Activity,[1],102%
COc1ccc(C(=C(COC(C)=O)COC(C)=O)c2cc(OC)c(OC)c(OC)c2)cc1O[Si](C)(C)C(C)(C)C,tubulin polymerization inhibition call (active/not active),Ovis aries,inactive
COc1cc(/C(=C2\O[C@@H]([C@H](O)CO)[C@H]3OC(C)(C)O[C@@H]23)c2cccc(N)c2)cc(OC)c1OC,Activity,[1],103%
same,tubulin polymerization inhibition call (active/not active),Ovis aries,inactive
COc1ccc(/C(=C2/O[C@@H]([C@H](O)CO)[C@H]3OC(C)(C)O[C@@H]23)c2cc(OC)c(OC)c(OC)c2)cc1O,Activity,[1],79%
COc1cc(/C(=C2\O[C@@H]([C@H]3COC(C)(C)O3)[C@H]3OC(C)(C)O[C@@H]23)c2cccc([N+](=O)[O-])c2)cc(OC)c1OC,inhibition of growth at 1 µM,HCT-116 [2],5%
same,inhibition of growth at 1 µM,MCF7 [3],7%
same,inhibition of growth at 1 µM,HT-29 [4],7%
same,inhibition of growth at 1 µM,PC-3 [5],2%
same,inhibition of growth at 1 µM,[6],13%
same,inhibition of growth at 1 µM,K562 [7],8%
same,inhibition of growth at 1 µM,A549 [8],10%
same,inhibition of growth at 10 µM,MIA PaCa-2 [9],0%
same,inhibition of growth at 10 µM,HCT-15 [10],5%
same,inhibition of growth at 10 µM,HL-60 [11],22%
same,inhibition of growth at 10 µM,OVCAR-8 [12],0%
same,inhibition of growth at 1 µM,HCT-15 [13],6%
same,inhibition of growth at 10 µM,MCF7 [14],11%
same,inhibition of growth at 1 µM,SK-OV-3 [15],15%
same,inhibition of growth at 1 µM,SF-268 [16],12%
same,inhibition of growth at 10 µM,SK-OV-3 [17],40%
same,inhibition of growth at 1 µM,MIA PaCa-2 [18],4%
same,inhibition of growth at 1 µM,HL-60 [19],2%
same,inhibition of growth at 10 µM,HCT-116 [20],8%
same,inhibition of growth at 10 µM,[21],29%
same,inhibition of growth at 1 µM,[22],0%
same,inhibition of growth at 10 µM,A549 [23],12%
same,inhibition of growth at 1 µM,OVCAR-8 [24],0%
same,inhibition of growth at 10 µM,HT-29 [25],0%
same,inhibition of growth at 10 µM,SF-268 [26],20%
same,inhibition of growth at 10 µM,[27],16%
same,inhibition of growth at 10 µM,K562 [28],9%
same,inhibition of growth at 10 µM,PC-3 [29],0%
COc1cc([C@@H]2c3cc4c(cc3C[C@H]3COC(=O)[C@@H]32)OCO4)cc(OC)c1OC,tubulin polymerization inhibition call (active/not active),Ovis aries,Active
